The values below come from ChEMBL document CHEMBL4052599, “Combined in Vitro Cell-Based/in Silico Screening of Naturally Occurring Flavonoids and Phenolic Compounds as Potential Anti-Alzheimer Drugs” (J Nat Prod, 2017).

A short description of data set [1]: n-octanol-water partition coefficient, log P of the compound. It is filed as physicochemical.
Data set [2] has as its target T1, Amyloid-beta precursor protein (Homo sapiens, UniProt P05067). Put plainly: Displacement of [3H]PIB from human amyloid beta (1 to 40) fibrils after 3 hrs by liquid scintillation counting.
Data set [3] deals with Escherichia coli BL21(DE3). Put plainly: Inhibition of amyloid beta (1 to 42) aggregation in Escherichia coli competent cells BL21 (DE3) at 200 uM after overnight incubation by Thioflavin-S steady-state fluorescence assay. Summed up: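 Aβ42 (extra N-terminal Met) expressed from pET28a in E. coli BL21(DE3). Cells grown in M9 minimal medium with 50 μg/mL kanamycin and 25 μM Th-S (final), IPTG-induced or not, with compound at 200 μM final in DMSO, overnight at 37 °C, 1400 rpm. Th-S read at ex 440 nm, em 460–600 nm. Amyloid band = induced minus noninduced spectrum, normalized to OD600.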

A short description of data set [4]: Inhibition of amyloid beta (1 to 42) aggregation in vitro cell-free polymerization assay.
Data set [5] deals with T1, Amyloid-beta precursor protein. Description: Inhibition of amyloid beta (1 to 42) (unknown origin) aggregation by Thioflavin-T fluorescence assay.
Data set [6] shares this target. Put plainly: Inhibition of recombinant amyloid beta (1 to 42) fibrils (unknown origin) by thioflavin-T fluorescence assay.
Data set [7] has the same target. Description: Inhibition of amyloid beta (1 to 42) (unknown origin) aggregation assessed as half life for aggregation at 200 uM by Thioflavin-S fluorescence assay.
Data set [8] has the same target. Put plainly: Inhibition of amyloid beta (1 to 42) (unknown origin) aggregation assessed as end-time for aggregation at 200 uM after 48 hrs by Thioflavin-T fluorescence assay.
The target is the same in data set [9]. Description: Inhibition of amyloid beta (1 to 42) (unknown origin) aggregation assessed as lag time at 200 uM in Escherichia coli BL21 (DE3) cells by Thioflavin-S staining time-course kinetics (reference value: 64.4 mins).
Data set [10] shares this target. Put plainly: Inhibition of amyloid beta (1 to 42) (unknown origin) aggregation at 200 uM after 48 hrs by Thioflavin-T fluorescence assay relative to control.
Data set [11] has the same target. Put plainly: Inhibition of amyloid beta (1 to 42) (unknown origin) aggregation assessed as apparent elongation constant at 200 uM after 48 hrs by Thioflavin-T fluorescence assay.
[12] abbreviates: n-octanol/water, read-out: logP.

T1 sequence (P05067 whole entry): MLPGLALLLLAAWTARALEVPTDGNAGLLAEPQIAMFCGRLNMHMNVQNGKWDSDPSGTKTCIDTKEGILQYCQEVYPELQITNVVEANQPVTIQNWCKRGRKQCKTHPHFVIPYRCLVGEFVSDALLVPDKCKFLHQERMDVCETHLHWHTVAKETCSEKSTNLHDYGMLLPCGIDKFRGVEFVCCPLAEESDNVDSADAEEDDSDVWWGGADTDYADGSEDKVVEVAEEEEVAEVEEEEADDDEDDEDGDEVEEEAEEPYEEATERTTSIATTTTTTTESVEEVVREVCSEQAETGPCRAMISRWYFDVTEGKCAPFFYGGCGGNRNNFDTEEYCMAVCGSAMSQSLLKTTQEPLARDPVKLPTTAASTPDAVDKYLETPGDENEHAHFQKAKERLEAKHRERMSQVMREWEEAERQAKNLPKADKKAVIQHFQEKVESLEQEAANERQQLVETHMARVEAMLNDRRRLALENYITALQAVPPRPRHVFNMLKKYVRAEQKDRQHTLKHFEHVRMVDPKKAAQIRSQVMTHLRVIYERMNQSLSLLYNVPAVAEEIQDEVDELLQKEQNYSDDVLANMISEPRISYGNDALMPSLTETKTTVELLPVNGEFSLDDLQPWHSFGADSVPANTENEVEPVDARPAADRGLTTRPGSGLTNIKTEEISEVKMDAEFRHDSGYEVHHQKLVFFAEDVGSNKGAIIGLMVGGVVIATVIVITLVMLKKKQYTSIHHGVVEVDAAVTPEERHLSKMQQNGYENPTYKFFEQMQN

With `CNc1ccc(-c2nc3ccc(O)cc3s2)cn1`, the lipophilicity (logP) in data set [1] (setting [12]) worked out at 2.7. Moreover, the Kd in [2] was determined as 0.0084 µM.

The molecule `COc1cc(/C=C/C(=O)CC(=O)/C=C/c2ccc(O)c(OC)c2)ccc1O` showed an inhibition in data set [3] of 37.8%.

In data set [3], `COc1ccc2[nH]cc(CCNC(C)=O)c2c1` had an inhibition of 7.5%.

In [3], `COc1cccc(C=O)c1O` displayed an inhibition of 18.5%.

Regarding `O=C(/C=C/c1ccc(O)c(O)c1)O[C@H](Cc1ccc(O)c(O)c1)C(=O)O`, the inhibition in data set [3] is 5.5%.

`O=C1c2c(O)cc(O)cc2O[C@H](c2cc(O)c(O)c(O)c2)[C@H]1O` [AMPELOPSIN]: the 50% inhibitory concentration (IC50) is 25.3 µM in data set [4] and 12.8 to 25.3 µM in [5].

Take `O=c1cc(-c2ccc(O)cc2)oc2cc(O)cc(O)c12` [APIGENIN]: the values for the inhibition in data set [3] and in [10] were 77.3% and 52.7%, respectively. The log partition coefficient (logP) in [1] (setting [12]) worked out at 2.2. The IC50 in [6] is 23 to 39 µM; in data set [5], 176 µM. Besides, in [7], the T1/2 came to 5.1 h. The TIME in [8] is 8.85 h. Moreover, the Tlag in data set [9] came to 81.3 min. Besides, the Ke(app) in data set [11] was determined as 61.6 M⁻¹ s⁻¹.

`O=c1c(O)c(-c2ccccc2O)oc2cc(O)cc(O)c12` [DATISCETIN] registered an IC50 in [4] of 55.4 µM.

In the case of `O=c1c(O)c(-c2ccccc2)oc2cc(O)cc(O)c12` [GALANGIN], the concentration for half-maximal inhibition (IC50) in data set [4] was greater than 500 µM.

Consider `O=c1c(O)c(-c2ccc(O)cc2)oc2cc(O)cc(O)c12` [KAEMPFEROL], for which the half-inhibitory concentration (IC50) in data set [4] amounted to 75.1 µM.

In [4], `O=c1c(O)c(-c2ccc(O)cc2O)oc2cc(O)cc(O)c12` [MORIN] came in with a 50% inhibitory concentration (IC50) of 30.3 µM.

With `O=c1c(O)c(-c2ccc(O)c(O)c2)oc2cc(O)cc(O)c12` [QUERCETIN], the figures for the inhibition in data set [3] and in data set [10] were 81.3% and 75.4%, respectively. The logP in data set [1] (octanol/water) is 2.7. Besides, the 50% inhibitory concentration (IC50) in data set [4] is 15.3 µM; in data set [5], 125 µM. For the same molecule, the Tlag in data set [9] was 82.7 min.
